One assay relates to HCT-116. As to the kind of experiment: Antiproliferative effect of compound on HCT116 cell line expressing wild-type p53. Type of assay: functional, cell-based. To be noted: Homo sapiens. The method in brief:
(§1)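 Human tumor cell lines exposed to drug for 72 h. Growth was measured by cell counting. IC50, the concentration giving 50% inhibition of cell growth, was read from dose–response curves.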

The next assay concerns NCI-H460. As to the kind of experiment: Antiproliferative effect of compound on H460 cell line expressing wild-type p53. The conditions noted are these: Homo sapiens. The format is functional, cell-based. The method in brief:
as §1

Assay [1] deals with IGROV-1. As to the kind of experiment: (§2) Apoptosis was determined my morphological analysis of propidium-iodide-stained cells following 48 hr exposure to IC80 (0.5 uM), value expressed as percentage of apoptotic cells versus total cell number. The format is functional, Homo sapiens.
Assay [2] deals with DU-145. Described as §2. Type of assay: functional, Homo sapiens.
The next assay deals with LoVo. As to the kind of experiment: Antiproliferative effect of compound on LoVo cell line expressing wild-type p53. The format is functional, cell-based. To be noted: Homo sapiens. The essentials:
as §1

Assay [3] has as its system IGROV-1. As to the kind of experiment: Antiproliferative effect of compound on IGROV-1 cell line expressing wild-type p53. The format is functional, cell-based. The conditions noted are these: Homo sapiens. The method in brief:
as §1

Assay [4] deals with IGROV-1. As to the kind of experiment: (§3) Apoptosis was determined my morphological analysis of propidium-iodide-stained cells following 72 hr exposure to IC80 (0.5 uM), value expressed as percentage of apoptotic cells versus total cell number. Type of assay: functional, Homo sapiens.
Assay [5] has as its system DU-145. The assay is described as §3. The format is functional, Homo sapiens.
The next assay concerns U2OS. As to the kind of experiment: Antiproliferative effect of compound on U2OS cell line expressing wild-type p53. To be noted: Homo sapiens. The format is functional, cell-based. The essentials: as §1
The subject of another assay is PC-3. As to the kind of experiment: Antiproliferative effect of compound on PC3 cell line. Type of assay: functional, cell-based. To be noted: Homo sapiens. The method in brief:
as §1

The next assay has as its system A-431. As to the kind of experiment: Antiproliferative effect of compound on A431 cell line expressing mutant p53. The format is functional, cell-based. The conditions noted are these: Homo sapiens. The essentials:
as §1

The test system of assay [6] is IGROV-1. As to the kind of experiment: (§4) Apoptosis was determined my morphological analysis of propidium-iodide-stained cells following 24 hr exposure to IC80 (0.5 uM), value expressed as percentage of apoptotic cells versus total cell number. Type of assay: functional, Homo sapiens.
Assay [7] deals with DU-145. The description is as §4. Type of assay: functional, Homo sapiens.
For a further assay, the system named is SAOS-2. As to the kind of experiment: Antiproliferative effect of compound on SAOS cell line. Type of assay: functional, cell-based. The conditions noted are these: Homo sapiens. The essentials:
as §1

For the next assay, the system named is Me665/2/21. As to the kind of experiment: Antiproliferative effect of compound on Me665/2/21 cell line expressing mutant p53. The format is functional, cell-based. To be noted: Homo sapiens. The method in brief:
as §1

For a further assay, the system named is GBM. As to the kind of experiment: Antiproliferative effect of compound on GBM cell line expressing mutant p53. The format is functional, cell-based. The conditions noted are these: Homo sapiens. The method in brief:
as §1

The test system of assay [8] is DU-145. As to the kind of experiment: Antiproliferative effect of compound on DU145 cell line expressing mutant p53. The conditions noted are these: Homo sapiens. Type of assay: functional, cell-based. The method in brief: as §1
The next assay relates to LNCaP. As to the kind of experiment: Antiproliferative effect of compound on LNcaP cell line expressing wild-type p53. Type of assay: functional, cell-based. To be noted: Homo sapiens. The method in brief:
as §1

The test system of another assay is A2780. As to the kind of experiment: Antiproliferative effect of compound on A2780/DX cell line. Type of assay: functional, cell-based. The conditions noted are these: Homo sapiens. The method in brief: as §1

What is called IC50 is the concentration needed to halve the response being measured. A lower IC50 goes with greater potency in that assay. Take `O=C(O)c1ccc2cc(-c3ccc(O)c(C45CC6CC(CC(C6)C4)C5)c3)ccc2c1` [O-DEMETHYLATED ADAPALENE]: the IC50 in the assay with HCT-116 worked out at 680 nM; in the assay on NCI-H460, 430 nM; with LoVo it was 490 nM; in the assay on IGROV-1 [3] it was 350 nM; with U2OS, 440 nM; with PC-3 it was 430 nM. In addition, the IC50 amounted to 510 nM in the assay with A-431; 670 nM in the assay on SAOS-2; 420 nM in the assay with Me665/2/21; 550 nM in the assay with GBM; 280 nM in the assay with DU-145 [8]; 320 nM with LNCaP. The Apoptosis is listed as 15% in the assay on IGROV-1 [1]; 33% in the assay on DU-145 [2]; 38% in the assay with IGROV-1 [4]; 30% with DU-145 [5]; 22% with IGROV-1 [6]; 16% in the assay on DU-145 [7].
In the case of `O=C(O)/C=C/c1ccc(-c2ccc(O)c(C34CC5CC(CC(C5)C3)C4)c2)cc1` [ADAROTENE], the half-maximal inhibitory concentration (IC50) with HCT-116 came to 320 nM; in the assay on NCI-H460 it was 190 nM; in the assay with LoVo, 150 nM; with IGROV-1 [3] it was 230 nM; with A2780, 100 nM; in the assay on U2OS it was 260 nM. Further, the concentration for half-maximal inhibition (IC50) amounted to 210 nM with PC-3; 250 nM in the assay with A-431; 250 nM in the assay with SAOS-2; 250 nM in the assay on Me665/2/21; 180 nM in the assay with GBM; 100 nM in the assay on DU-145 [8]. In the assay on LNCaP, this molecule gave an IC50 of 120 nM. Besides, the Apoptosis in the assay on IGROV-1 [1] stood at 46%; in the assay on DU-145 [2], 44%; in the assay on IGROV-1 [4], 44%; with DU-145 [5], 50%; in the assay with IGROV-1 [6], 42%; in the assay with DU-145 [7], 24%.

For the origin of these results see ChEMBL document CHEMBL1136723, “A novel atypical retinoid endowed with proapoptotic and antitumor activity” (J Med Chem, 2003).
